From ChEMBL document CHEMBL5335802, “Lead Optimization of the 5-Phenylpyrazolopyrimidinone NPD-2975 toward Compounds with Improved Antitrypanosomal Efficacy” (J Med Chem, 2024)
Each block holds one molecule with its values, some of them ahead of it. The source made the active and inactive calls. The calls are words filed in the database; no cut-off is given here.

Experiments:
[1] = Toxicity in mouse infected with Trypanosoma brucei Squib 427 trypomastigotes assessed as animal death at 10 mg/kg,po bid administrated for 5 consecutive days measured after 60 days; type: organism-based; settings: in vivo, 1440 h, time 60 day
[2] = test system: Trypanosoma brucei; assay: Antitrypanosomal activity against Trypanosoma brucei assessed as inhibition of parasite growth incubated for 72 hrs by resazurin reagent fluorimetric analysis; type: functional, organism-based
[3] = Cytotoxicity against human MRC5 cells incubated for 3 days by resazurin reagent fluorimetric analysis; type: toxicity, cell-based
[4] = Cytotoxicity against mouse Peritoneal macrophage cell incubated for 3 days by resazurin reagent fluorimetric analysis; type: toxicity, cell-based; settings: peritoneal macrophages
[5] = Metabolic stability in human liver microsomes assessed as drug metabolism in phase-I stage; type: ADME, Microsome
[6] = Metabolic stability in human liver microsomes assessed as parent compound remaining in phase-II metabolism measured after 1 hr; type: ADME, Microsome; settings: read-out: Stability
[7] = Metabolic stability in mouse liver microsomes assessed as parent compound remaining in phase-II metabolism measured after 1 hr; type: ADME, Microsome; settings: read-out: Stability
[8] = test system: Plasmodium falciparum; assay: Antiplasmodial activity against Plasmodium falciparum assessed as inhibition of parasite growth incubated for 72 hrs by resazurin reagent fluorimetric analysis; type: functional, organism-based
[9] = test system: Trypanosoma brucei; assay: Antitrypanosomal activity against Trypanosoma brucei Squib 427 trypomastigotes infected in mouse model assessed as reduction in parasitemia at 25 mg/kg,po bid administrated for 5 consecutive days; type: functional, organism-based
How it was run: (§1)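 Female Swiss mice (15-20 g), three per group, infected IP with 10^4 T. brucei Squib 427 trypomastigotes. Dosing PO b.i.d. for 5 days in PEG400; first dose 30 min before infection. Vehicle and suramin (10 mg/kg IP s.i.d., 5 days) controls. Parasitemia counted microscopically in tail-vein blood drops at several time points up to 63 dpi. Clinical or adverse effects observed.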

[10] = test system: Trypanosoma brucei; assay: Antitrypanosomal activity against Trypanosoma brucei Squib 427 trypomastigotes infected in mouse model assessed as reduction in parasitemia at 50 mg/kg,po bid administrated for 5 consecutive days by microscopic analysis; type: functional, organism-based; how it was run: as §1
[11] = Toxicity in mouse infected with Trypanosoma brucei Squib 427 trypomastigotes assessed as animal death at 25 mg/kg,po bid administrated for 5 consecutive days; type: organism-based; settings: in vivo
How it was run: (§2)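 Female Swiss mice (15-20 g), groups of three, infected IP with 10⁴ T. brucei Squib 427 trypomastigotes. Compound given PO b.i.d. for 5 days in PEG400 (formulated at 12.5 and 6.25 mg/mL, up to 100 μL/25 g body weight). First dose 30 min before infection. PEG400 vehicle control group included. Animals observed for clinical or adverse effects and survival; tail-vein parasitemia checked microscopically until 63 dpi.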

[12] = Toxicity in mouse infected with Trypanosoma brucei Squib 427 trypomastigotes assessed as animal death at 50 mg/kg,po bid administrated for 5 consecutive days measured after 60 days; type: organism-based; settings: in vivo, 1440 h, time 60 day; how it was run: as §2
[13] = test system: Trypanosoma brucei; assay: Antitrypanosomal activity against Trypanosoma brucei Squib 427 trypomastigotes infected in mouse model assessed as reduction in parasite growth in blood at 25 mg/kg,po bid administrated for 5 consecutive days by SL-RNA qPCR assay; type: functional, organism-based
How it was run: (§3)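 Surviving mice from the acute infection model (PO b.i.d., 5 days, PEG400) tested by SL-RNA qPCR. Peripheral blood erythrocyte-lysed before RNA extraction. Mice sedated with ketamine/xylazine and perfused; fat, brain and spleen pieces held in RNAlater overnight at 4 °C. Activation 10 min 45 °C, 10 min 95 °C; 40 cycles 95/50/60 °C, 15 s each; melting curve. Eef2 qPCR confirmed RNA extraction.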

[14] = test system: Trypanosoma brucei; assay: Antitrypanosomal activity against Trypanosoma brucei Squib 427 trypomastigotes infected in mouse model assessed as reduction in parasite growth in blood at 50 mg/kg,po bid administrated for 5 consecutive days by SL-RNA qPCR assay; type: functional, organism-based; how it was run: as §3
[15] = test system: Trypanosoma brucei; assay: Antitrypanosomal activity against Trypanosoma brucei Squib 427 trypomastigotes infected in mouse model assessed as reduction in parasite growth in spleen at 25 mg/kg,po bid administrated for 5 consecutive days by SL-RNA qPCR assay; type: functional, organism-based; how it was run: as §3
[16] = test system: Trypanosoma brucei; assay: Antitrypanosomal activity against Trypanosoma brucei Squib 427 trypomastigotes infected in mouse model assessed as reduction in parasite growth in spleen at 50 mg/kg,po bid administrated for 5 consecutive days by SL-RNA qPCR assay; type: functional, organism-based; how it was run: as §3
[17] = test system: Trypanosoma brucei; assay: Antitrypanosomal activity against Trypanosoma brucei Squib 427 trypomastigotes infected in mouse model assessed as reduction in parasite growth in fat at 25 mg/kg,po bid administrated for 5 consecutive days by SL-RNA qPCR assay; type: functional, organism-based; how it was run: as §3
[18] = test system: Trypanosoma brucei; assay: Antitrypanosomal activity against Trypanosoma brucei Squib 427 trypomastigotes infected in mouse model assessed as reduction in parasite growth in fat at 50 mg/kg,po bid administrated for 5 consecutive days by SL-RNA qPCR assay; type: functional, organism-based; how it was run: as §3
[19] = test system: Trypanosoma brucei; assay: Antitrypanosomal activity against Trypanosoma brucei Squib 427 trypomastigotes infected in mouse model assessed as reduction in parasite growth in brain at 25 mg/kg,po bid administrated for 5 consecutive days by SL-RNA qPCR assay; type: functional, organism-based; how it was run: as §3
[20] = test system: Trypanosoma brucei; assay: Antitrypanosomal activity against Trypanosoma brucei Squib 427 trypomastigotes infected in mouse model assessed as reduction in parasite growth in brain at 50 mg/kg,po bid administrated for 5 consecutive days by SL-RNA qPCR assay; type: functional, organism-based; how it was run: as §3

Compound: Cc1ccc(C(=O)Nc2ccc(S(=O)(=O)O)c3cc(S(=O)(=O)O)cc(S(=O)(=O)O)c23)cc1NC(=O)c1cccc(NC(=O)Nc2cccc(C(=O)Nc3cc(C(=O)Nc4ccc(S(=O)(=O)O)c5cc(S(=O)(=O)O)cc(S(=O)(=O)O)c45)ccc3C)c2)c1 [SURAMIN]
Activity [1]: Non-Toxic

IC50 ([2]; read-out: pIC50 (converted)): 0.0398 µM
Compound: O=c1[nH]c(-c2ccc(F)cc2)nc2c(C3CCCCC3)n[nH]c12
IC50 at 3 days [3]: > 63.1 µM

Compound: CCCn1nc(C(C)C)c2nc(-c3ccc(F)cc3)[nH]c(=O)c21
IC50 at 3 days [3]: > 63.1 µM

Compound: CC(C)c1nn(C(C)C)c2c(=O)[nH]c(-c3ccc(F)cc3)nc12
IC50 at 3 days [3]: > 63.1 µM

Compound: CCn1nc(C(C)C)c2nc(-c3ccc(F)cc3)[nH]c(=O)c21
IC50 at 3 days [3]: > 63.1 µM

Compound: CC(C)c1[nH]nc2c(=O)n(C)c(-c3ccc(F)cc3)nc12
IC50 at 3 days [3]: > 63.1 µM

Compound: CCc1n[nH]c2c(=O)[nH]c(-c3ccc(F)cc3)nc12
IC50 at 3 days [3]: > 63.1 µM

Stability [5]: Stable
remaining at 1 h [6]: 69%
remaining at 1 h [7]: 69%
Compound: O=c1[nH]c(-c2ccc(F)cc2)nc2c(C3CCCC3)n[nH]c12
IC50 at 3 days [3]: > 63.1 µM
IC50 at 3 days [4]: > 63.1 µM

Compound: Cc1n[nH]c2c(=O)[nH]c(-c3ccc(F)cc3)nc12
IC50 at 3 days [3]: > 63.1 µM

Stability [5]: Stable
remaining at 1 h [6]: 69%
remaining at 1 h [7]: 69%
Compound: CC(C)c1n[nH]c2c(=O)[nH]c(-c3ccc(F)cc3)nc12

Compound: CC(C)c1c2nc(-c3ccc(F)cc3)[nH]c(=O)c2nn1C
IC50 at 3 days [3]: > 63.1 µM

IC50 ([2]; read-out: IC50): 3.2 µM
IC50 ([2]; read-out: pIC50 (converted)): 3.16 µM
Compound: COc1ccc(CCn2nc(C(C)C)c3nc(-c4ccc(F)cc4)[nH]c(=O)c32)cc1
IC50 at 3 days [3]: > 63.1 µM

Compound: CC(C)c1n[nH]c2c(=O)[nH]c(Cc3ccccc3)nc12
IC50 [8]: 1.26 µM

Compound: CC(C)(C)c1n[nH]c2c(=O)[nH]c(-c3ccc(F)cc3)nc12
IC50 at 3 days [3]: > 63.1 µM
IC50 at 3 days [4]: > 63.1 µM
Stability [5]: Stable
remaining at 1 h [6]: 69%
remaining at 1 h [7]: 69%
Activity [9]: Active
Activity [10]: Active
Activity [11]: Non-Toxic
Activity [12]: Non-Toxic
Activity [13]: Active
Activity [14]: Active
Activity [15]: Active
Activity [16]: Active
Activity [17]: Active
Activity [18]: Active
Activity [19]: Active
Activity [20]: Active

Compound: CC(C)c1nn(CCC(N)=O)c2c(=O)[nH]c(-c3ccc(F)cc3)nc12
IC50 at 3 days [3]: > 63.1 µM

Compound: CC(C)c1nn(CCO)c2c(=O)[nH]c(-c3ccc(F)cc3)nc12
IC50 at 3 days [3]: > 63.1 µM

IC50 ([2]; read-out: pIC50 (converted)): 0.0501 µM
Compound: O=c1[nH]c(-c2ccc(F)cc2)nc2c(-c3ccccc3)n[nH]c12
IC50 at 3 days [3]: > 63.1 µM

Compound: O=c1[nH]c(-c2ccc(F)cc2)nc2cn[nH]c12
IC50 at 3 days [3]: > 63.1 µM

IC50 ([2]; read-out: pIC50 (converted)): 0.0794 µM
Compound: CC(C)c1nn(C)c2c(=O)[nH]c(-c3ccc(F)cc3)nc12
IC50 at 3 days [3]: > 63.1 µM

Compound: COCCn1nc(C(C)C)c2nc(-c3ccc(F)cc3)[nH]c(=O)c21
IC50 at 3 days [3]: > 63.1 µM
